Laboratory results from ChEMBL document CHEMBL4513216, “Probing the Open Global Health Chemical Diversity Library for Multistage-Active Starting Points for Next-Generation Antimalarials” (ACS Infect Dis, 2020).

Experiment: Toxicity liver stage against HepG2, at 10uM
Type: cell-based
Set-up: test concentration 10 uM, cell line HepG2-A16-CD81EGFP
Details: human, HepG2-A16-CD81EGFP cells; read-out: INHIBITION
Procedure, shortened: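 Uninfected HepG2-A16-CD81EGFP cells, 3 × 10^3 per well, 1536-well, plated on prespotted compound at 10 μM final, parasite-free screening media added to match infected plates; puromycin 10 μM positive, DMSO 0.5% negative; run in parallel with 48 h PbLuc assay at 37 °C, 5% CO2; viability by CellTiter-Glo luminescence, normalized to controls.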

SMILES | cytotoxicity at 10 µM [%]
COCCC1(CO)CCCN(Cc2cc(C(F)(F)F)ccc2F)C1 (configuration not stated) | -141
Cc1cnn(C2CCCN(C(=O)c3c(C)oc4nc[nH]c(=O)c34)C2)c1 (configuration not stated) | -6.62
COc1ccccc1C1(O)CCCN(C(=O)c2cnc(SC)nc2)C1 (configuration not stated) | 7.27
NCCCn1nc(C(F)(F)F)c2c1CCC2 | -8.3
COCCN1CCC2(CC1)CC(N1CCOCC1)c1cc(C)ccc12 (configuration not stated) | -106
COCCc1noc(CN2CCCCC2Cn2nc(C)cc2C)n1 (configuration not stated) | 0.962
Cn1ccc(CN2CCC(COC3CCCC3)CC2)cc1=O | -1.68
CC(C)C(=O)NCc1ccc(N(C)C)cc1 | -18.1
NC(=O)c1cnc(NC2CC2)nc1CCNC(=O)Cc1ccccc1 | 4.44
Cc1ncc(CNC(=O)Cc2ccsc2)c(C2CCCN2C)n1 (configuration not stated) | -1.25
C[C@@H]1CN(CCc2ccccc2)C[C@]12CCN(CC(=O)N(C)C)C2=O | -4.19
CNC(=O)C1(c2cnccn2)CCCN1C(=O)c1ncccc1C (configuration not stated) | 4.22
Cc1cccc(N(CC(=O)N2CCCCC2)Cc2nc(=O)[nH][nH]2)c1 | -2.85
CN(C)c1nccc(-c2c[nH][nH]c2=O)n1 | -1.25
Cc1nc(CN2CCCN(c3nccs3)CC2)no1 | -3.62
Cn1cc(CN2CC[C@@H]3[C@@H](CCC(=O)N3CCc3c[nH]cn3)C2)cn1 | -9.73
Cc1nc(CCNC(=O)C2CCN(C(C)C)CC2)sc1Cl | -8.06
CC(=O)NCC(=O)NCC1Cn2nnc(-c3cccc(F)c3)c2CO1 (configuration not stated) | -6.77
CCOc1cc(C)nc(N2CCN(C(=O)c3csnn3)CC2)n1 | 2.85
CCn1c(C)nnc1CN(C)C1CCN(Cc2cnc(C)cn2)C1 (configuration not stated) | 14.6
Cc1ccc(CN2CCO[C@H]3[C@@H](OCc4cccnc4)CC[C@@H]32)o1 | -0.58
CCS(=O)(=O)N1Cc2nccn2CC(Cn2cccn2)C1 (configuration not stated) | 10.7
CC(C)c1nc(CN2CCOC(Cn3cncn3)C2)no1 (configuration not stated) | 1.01

SMILES | cytotoxicity at 10 µM [%]
O=C(Cc1ccc(O)c(F)c1)N1CCC2(CCNCC2)CC1 | -7.43
OC1(CN2CCCCC2)CCN(Cc2c[nH]c(CC3CCCC3)n2)C1 (configuration not stated) | -13
Cc1cccc(N(CC(=O)N2CCCCC2)C(=O)C2CCCO2)c1 (configuration not stated) | -1.52
CN1Cc2ccccc2CC1C(=O)N1CCN(CCS(C)(=O)=O)CC1 (configuration not stated) | 15.1
CCN(CC)Cc1cn2c(n1)CN(C(=O)c1cnccn1)CC2 | 6.15
CC(C)CNC(=O)CNc1c(NCc2ccco2)c(=O)c1=O | -0.817
O=C(NCCC1CCCCO1)c1cc(COc2ccccc2F)[nH]n1 (configuration not stated) | 6.57
O=C(NCCNc1cncc(Br)c1)c1ccc(O)cc1 | 3.73
CSc1cccc(NC(=O)Nc2c(O)oc3ccccc3c2=O)c1 | 4.45
O=C(Cc1ccc2c(c1)CCC2)NCCNc1cnccn1 | -0.037
CC(NC(=O)NCCCn1cccn1)c1ccc2c(c1)OCCCO2 (configuration not stated) | -9.13
CC(=O)N1CCC2(CC1)COCCN2CCN(C)C | -7.98
CC(C(=O)Nc1ccc(N2CCCCC2)nc1)n1ccnc1 (configuration not stated) | -29.8
Cc1ccc(CN(C)C(=O)CN2CCc3ccccc3C2)o1 | -6.9
Cc1oc(NC(=O)C(C)N2CCN(C(C)(C)CO)CC2)c(C#N)c1C (configuration not stated) | -3.62
COc1ncc(C)cc1NC(=O)COc1ccccc1F | -9.52
Cc1cc(NC(=O)NC(C)CN2CCN(c3ccccc3)CC2)on1 (configuration not stated) | 11.5
CC(C)c1ccc(C(CN)N2CCc3sccc3C2)cc1 (configuration not stated) | 1.66
CN(Cc1ccsc1)C(=O)c1cccc(NS(C)(=O)=O)c1 | -5.72
Cc1noc(C)c1CN1CC[C@@H](OCC2CC2)[C@@H](Cc2ccccc2)C1 | 11.5
COCCC1(CNC(=O)NCC2CCCS2)CCCC1 (configuration not stated) | 0.96
CNc1nc2c(c(C(=O)N3CCCC3)n1)CN(C(=O)c1cccs1)CC2 | -112
O=C(C1SCCc2sccc21)N1CC(O)C1 (configuration not stated) | 9.22

SMILES | cytotoxicity at 10 µM [%]
OCCC1CN(c2nc(-c3ccncc3)nc3c2CCNCC3)CCO1 (configuration not stated) | 5.05
Cc1ccc(-c2nc(CN3CCc4nn(C)c(=O)cc4C3)co2)cc1 | -11.6
CC(C)(C)OC(=O)N1CCN(C(=O)c2sccc2C2CC2)CC1 | 2.38
CC(=O)N1CCCN(C(=O)Nc2ccccc2N2CCOC2=O)CC1 | 0.334
CC(C)(CNC(=O)CSc1nnnn1C1CC1)c1ccccc1F | 13.4
CCc1nccn1CC(=O)Nc1cccc(C(=O)OC)c1 | -6.88
CC(C)N1CC2(CCCN(c3ccnc4ccccc34)C2)CCC1=O (configuration not stated) | 8.62
CC(=O)N(C)c1nc(CN2CCOC(Cn3cc(C)cn3)C2)cs1 (configuration not stated) | -7
c1cc2c(cc1CN1CCC(Cc3noc(C4CC4)n3)CC1)OCCO2 | 14.9
O=C(CCc1ccccc1)N1CCC(N2CCNC2=O)CC1 | 5.49
CCc1ncc2c(n1)CN(C(=O)c1c(C)[nH]c3c1C(=O)CCC3)C2 | -45.8
Cn1c(CCNC(=O)C2CCCN(C3CCOCC3)C2)n[nH]c1=O (configuration not stated) | 2.12
O=C1CCC2(CCCN(Cc3nnc(C4CC4)o3)C2)CN1CCO (configuration not stated) | 5.14
COCCCN1CCN(C(=O)C(c2cccc(F)c2)N(C)C)CC1 (configuration not stated) | -13.1
CN(C)Cc1nnc2n1CCN(c1cnccn1)CC2 | -10.8
Cc1ccc(CCNc2ncc(C)c(-c3ccnn3C)n2)s1 | 9.68
CC(=O)N1CCN(CCNC(=O)c2nc3ccccc3c(=O)[nH]2)CC1 | 6.45
CC(Cn1cccn1)NC(=O)c1cccs1 (configuration not stated) | -4.26
CC(C)c1nc(C2CCCN(C(=O)c3ccc4c(c3)OCO4)C2)no1 (configuration not stated) | -14.1
Cc1ccc(S(=O)(=O)Nc2cnn(C3CCOCC3)c2)cc1C | 13.5
Cc1cc(F)cc(CN2CCCn3nc(CNS(C)(=O)=O)cc3C2)c1 | -3.85
c1ncc(-c2ccc(C3CNCCO3)nc2)cn1 (configuration not stated) | -5.33
COC(=O)c1ccc(-c2noc(CN(CCO)Cc3cccs3)n2)cc1 | 6.43

SMILES | cytotoxicity at 10 µM [%]
CC(=O)Nc1ncc(S(=O)(=O)Nc2ccc(F)cc2F)s1 | 11.1
Cc1cc(C(=O)NCc2csc(N(C)C)n2)c2ccc(C)c(C)c2n1 | -0.724
CCc1cc(NCCS(=O)(=O)N(C)C)nc(N2CCOCC2)n1 | 1.44
Cc1cn[nH]c1C1COCCN1Cc1cscn1 (configuration not stated) | 2.67
c1cnc(N2CCCC3(CCN(c4ncccn4)C3)C2)nc1 (configuration not stated) | -151
Cc1cc(C)c2nc(C)cc(C(=O)NC(C)c3nnn[nH]3)c2c1 (configuration not stated) | 7.24
CCc1n[nH]c(C(=O)NCCn2nccc2C)c1C | -7.28
CNC(=O)[C@@H]1C[C@@H](N)CN1C(=O)CCSCc1ccc(F)cc1 | -17.6
O=C(c1ccccn1)N1CCC2(CC1)COC(COc1cccnc1)C2 (configuration not stated) | -1.98
Cc1nc(O)cc(C2CCCN(C(=O)COCc3ccccc3)C2)n1 (configuration not stated) | -11
CCc1n[nH]c(C(=O)NCCn2ccc(C)n2)c1C | 8.58
CCOCC(=O)N1CCC(C)(c2nccs2)CC1 | 7.64
O=C(Nc1ccccc1)N1CCc2nc(C(=O)N3CCCC3)sc2CC1 | 11.3
Cc1cnn(CC2CCCN2C(=O)c2ccc(OC(C)C)nc2)c1 (configuration not stated) | -6.13
Cn1cc(C(=O)CC2CCCN2C(=O)c2ccc3[nH]ncc3c2)cn1 (configuration not stated) | -2.53
CC(C)N(C)C(=O)c1coc(CN2CCN(c3ccccc3F)CC2)n1 | 7.31
c1cncc(N2CCOCC3(CN(Cc4cccs4)CCO3)C2)c1 (configuration not stated) | -79.7
OC1(CNC2CCN(c3ccccn3)CC2)CCc2ccccc21 (configuration not stated) | -3.48
Cc1cc(C2CCCN2S(=O)(=O)c2cnn(C)c2)on1 (configuration not stated) | -5.22
Cc1nc(CN2CCc3ncnc(-c4ccsc4)c3CC2)cs1 | -79.8
CCc1nc2c(N3CCC4(CC3)CC(=O)N(CC(C)C)C4)ncnc2o1 | 16.2
CC(C)CN1C[C@H](COCc2ccccc2)Oc2ncccc2C1=O | -57.4
CCn1ccnc1C1CCN(Cc2cccc(Cl)c2)CC1 | -9.45

SMILES | cytotoxicity at 10 µM [%]
Cc1occc1C(=O)N1CCC[C@]2(C[C@@H](OCc3ccncc3)CO2)C1 | -6.25
Cc1nc(CO[C@@H]2CN(Cc3cccnc3)[C@@H]3COC[C@@H]32)cs1 | 5.05
CCN(Cc1cc(Cl)ccc1OC)Cc1cc(C)nn1C | 6.62
C=CNC(=O)c1nnc2ccc(N3CCOCC3)cc2n1 | 8.85
Cc1cn2nc(N3CCCC3Cn3cncn3)sc2n1 (configuration not stated) | -18.3
CC(=O)c1cn(CC(=O)NC(C(=O)O)C(C)C)c2ccccc12 (configuration not stated) | 0.415
COCCOC1CCN(C(C(=O)O)c2ccc(F)c(Cl)c2)CC1 (configuration not stated) | 9.84
Cc1cccc(CN(Cc2ccccn2)S(=O)(=O)N(C)C(C)C)c1 | -5.02
c1cnc(N2CCO[C@H]3CN(Cc4csnn4)C[C@H]32)cn1 | 4.23
CN1CCN(C2CCN(CCCOc3ccc(F)cc3)CC2)C1=O | 0.28
CCOc1ccc(S(=O)(=O)N(C)Cc2cnn(CC)c2)cc1 | 11.6
Cc1ccc(CC2COCCN(Cc3ccccc3)C2)nc1 (configuration not stated) | 8.3
CS(=O)(=O)CCCSCc1cc(F)cc(Br)c1 | 9.05
CCc1cc(C(=O)N2CCCC2c2nc(O)cc(CC)n2)on1 (configuration not stated) | -7
Cc1noc(C)c1CN1C[C@@H]2COC[C@@H](C(=O)N3CCCCO3)[C@@H]2C1 | -71.7
O=c1c2sccc2ncn1Cc1cc(C2CC2)[nH]n1 | 0.463
COc1cc(C)cc(OC)c1C(C(=O)O)N(C)Cc1c(C)nn(C)c1C (configuration not stated) | 7.34
COc1cccc2c1ccn2CC(=O)Nc1nc[nH]n1 | -0.297
COc1ccc(OCCNCc2c(C)nn(C)c2N(C)C)cc1 | -6.63
O=C(NC[C@H]1OC[C@@H](NC2CCNCC2)[C@@H]1O)C1CCCC1 | -10.5
